Type in all cases: functional
For test [1], the system named is Mycobacterium tuberculosis. Description: Antitubercular activity against INH-resistant Mycobacterium tuberculosis Spec.800 harboring InhA promoter mutation assessed as fractional inhibitory concentration index in presence of 1/2 x MIC rifampicin incubated for 14 days by MABA method. Conditions: time 14 day. In short, it runs like this:
(§1)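 Interaction analysis in Middlebrook 7H9 with 10% OADC. Combination MICs came from mixing the derivative (1 to 1/32 MIC) with the reference drug at 1/2 MIC, and the reverse, after 14 days at 37 °C with McFarland 1 inoculum. FICI was calculated from the combination MIC values and the MICs alone.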
(In general: Resazurin is reduced to fluorescent resorufin, in cell work by metabolically active cells.)

The test system of test [2] is Mycobacterium tuberculosis. The experiment in a line: Antitubercular activity against INH-resistant Mycobacterium tuberculosis Spec.800 harboring InhA promoter mutation assessed as fractional inhibitory concentration index in presence of 1/2 x MIC isoniazid incubated for 14 days by MABA method. Conditions: time 14 day. The procedure, abridged:
as §1

Test [3] has as its system Mycobacterium tuberculosis. Description: Antitubercular activity against INH-resistant Mycobacterium tuberculosis Spec.800 harboring InhA promoter mutation assessed as fractional inhibitory concentration index in presence of 1/2 x MIC streptomycin incubated for 14 days by MABA method. The settings on record: time 14 day. In short, it runs like this: as §1
Test [4] has as its system Mycobacterium tuberculosis. Description: Antitubercular activity against INH-resistant Mycobacterium tuberculosis Spec.800 harboring InhA promoter mutation assessed as fractional inhibitory concentration index in presence of 1/2 x MIC ethambutol incubated for 14 days by MABA method. Conditions: time 14 day. In short, it runs like this: as §1
Test [5] concerns Mycobacterium tuberculosis. Description: Antitubercular activity against PAS/INH/EMB/RMP-resistant Mycobacterium tuberculosis Spec.210 assessed as reduction in bacterial growth incubated for 14 days in presence of 1/2 x MIC rifampicin by MABA method. The settings on record: Mycobacterium tuberculosis, 210, 336 h; time 14 day. The procedure, abridged:
(§2)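 Checkerboard-style combination in Middlebrook 7H9 broth with 10% OADC. The test derivative was varied from 1 to 1/32 of its MIC, and the reference drug was fixed at 1/2 its own MIC. Single-agent MICs were determined first by MABA. Samples of 4 ml received inoculum at 1 McFarland and were incubated 14 days at 37 °C. The endpoint was the lowest derivative concentration that inhibited growth.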

The test system of test [6] is Mycobacterium tuberculosis. The experiment in a line: Antitubercular activity against PAS/INH/EMB/RMP-resistant Mycobacterium tuberculosis Spec.210 assessed as reduction in bacterial growth incubated for 14 days in presence of 1/2 x MIC isoniazid by MABA method. Conditions: Mycobacterium tuberculosis, 210, 336 h; time 14 day. The procedure, abridged:
as §2

Test [7] relates to Mycobacterium tuberculosis. Description: Antitubercular activity against PAS/INH/EMB/RMP-resistant Mycobacterium tuberculosis Spec.210 assessed as reduction in bacterial growth incubated for 14 days in presence of 1/2 x MIC ethambutol by MABA method. The settings on record: Mycobacterium tuberculosis, 210, 336 h; time 14 day. The procedure, abridged: as §2
The test system of test [8] is Mycobacterium tuberculosis. Description: Antitubercular activity against INH-resistant Mycobacterium tuberculosis Spec.800 assessed as ethambutol MIC incubated for 14 days in presence of ethambutol by MABA method. Conditions: Mycobacterium tuberculosis, 800, 336 h; time 14 day. The procedure, abridged: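 In Middlebrook 7H9 with 10% OADC, the reference drug (INH, RMP, SM or EMB) at 1 to 1/32 of its MIC alone was mixed with the test derivative fixed at 1/2 its MIC. 4 ml samples were inoculated with McFarland 1 suspension and incubated 14 days at 37 °C. MIC is the lowest drug concentration in combination that inhibited growth.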

The test system of test [9] is Mycobacterium tuberculosis. The experiment in a line: Potency index, Ratio of rifampicin MIC to test compound MIC for antitubercular activity against PAS/INH/EMB/RMP-resistant Mycobacterium tuberculosis Spec.210 assessed as inhibition of microbial growth incubated for 1 week by MABA method. The settings on record: time 1 weeks.
The subject of test [10] is Mycobacterium tuberculosis. Description: Potentiation of rifampcin-induced antimycobacterial activity against INH-resistant Mycobacterium tuberculosis Spec.800 harboring InhA promoter mutation assessed as fold decrease in rifampicin MIC at 1/2X MIC incubated for 14 days in presence of rifampicin by MABA method. The settings on record: time 14 day. The procedure, abridged:
(§3)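 Combination assay in Middlebrook 7H9 broth with 10% OADC. The reference drug (INH, RMP, SM or EMB) was varied from 1 to 1/32 of its MIC, and the test derivative was fixed at 1/2 its own MIC. Single-agent MICs were determined first by MABA. Inoculum was 1 McFarland, with 14 days of incubation at 37 °C. The endpoint was the lowest reference-drug concentration that inhibited growth.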

The test system of test [11] is Mycobacterium tuberculosis. Description: Potentiation of ethambutol-induced antimycobacterial activity against INH-resistant Mycobacterium tuberculosis Spec.800 harboring InhA promoter mutation assessed as fold decrease in ethambutol MIC at 1/2X MIC incubated for 14 days in presence of ethambutol by MABA method. Conditions: time 14 day. The procedure, abridged: as §3

The test system of test [12] is Mycobacterium tuberculosis. The experiment in a line: Potentiation of isoniazid-induced antimycobacterial activity against INH-resistant Mycobacterium tuberculosis Spec.800 harboring InhA promoter mutation assessed as fold decrease in isoniazid MIC at 1/2X MIC incubated for 14 days in presence of isoniazid by MABA method. The settings on record: time 14 day. The procedure, abridged:
as §3

As to `COc1ccc(-n2nnnc2Nc2cccc(Br)c2)cc1`, the “fractional inhibitory concentration index (FICI)” value in [1] came to 0.75; in test [2], 0.625; in test [3] it was 0.56; in [4] it was 0.75. Further, the MIC (in general, the smallest concentration in the dilution series that meets the test's criterion for growth inhibition) was determined as 0.5 µg/mL in [5], 0.25 µg/mL in test [6], 2 µg/mL in test [7] and 1 µg/mL in test [8]. For the same compound, the Ratio in [9] turned out to be 16. Moreover, the “fold change (FC)” value in [10], in [11] and in [12] was “<=4” in each case.
As to `COc1ccc(-n2nnnc2Nc2ccc(Br)cc2)cc1`, the “fractional inhibitory concentration index (FICI)” value turned out to be 1.125 in [1], 0.5 in [2], 0.375 in test [3] and 0.75 in [4]. Moreover, the MIC in test [5] was determined as 1 µg/mL; in test [6], 0.25 µg/mL; in [7], 2 µg/mL; in test [8] it was 1 µg/mL. For the same compound, the Ratio in test [9] stood at 16.

Source of the values: ChEMBL document CHEMBL4680121, “Development of (4-methoxyphenyl)-1H-tetrazol-5-amine regioisomers as a new class of selective antitubercular agents” (Eur J Med Chem, 2020).
